According to ChEMBL document CHEMBL1152649, “Synthesis, cytotoxicity and human telomerase inhibition activities of a series of 1,2-heteroannelated anthraquinones and anthra[1,2-d]imidazole-6,11-dione homologues” (2009):

Columns and labels:
[1] = test system: T47D; experiment: Antiproliferative activity against human T47D cells assessed as cell growth at 10 uM; format: functional; settings: read-out: Activity
How it was run: (§1)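 NCI 60 cell line panel, single dose (10^-5 M), run per the Developmental Therapeutics Program protocol (one dose mean graph). Each result is the growth percentage of treated cells relative to untreated control cells.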

[2] = test system: UO-31; experiment: Antiproliferative activity against human UO31 cells assessed as cell growth at 10 uM; format: functional; settings: read-out: Activity; how it was run: as §1
[3] = test system: MOLT-4; experiment: Antiproliferative activity against human MOLT4 cells assessed as cell growth at 10 uM; format: functional; settings: read-out: Activity
How it was run: (§2)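 NCI 60 cell line panel, single-dose screen (10^-5 M) run by the developmental therapeutics program protocol. Results are given as growth percent of treated cells relative to untreated control cells for each line.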

[4] = test system: SR; experiment: Antiproliferative activity against human SR cells assessed as cell growth at 10 uM; format: functional; settings: read-out: Activity; how it was run: as §1
[5] = test system: OVCAR-4; experiment: Antiproliferative activity against human OVCAR4 cells assessed as cell growth at 10 uM; format: functional; settings: read-out: Activity; how it was run: as §2
[6] = test system: M14; experiment: Antiproliferative activity against human M14 cells assessed as cell growth at 10 uM; format: functional; settings: read-out: Activity; how it was run: as §2
[7] = target: Telomerase reverse transcriptase (Homo sapiens) (UniProt O14746); experiment: Inhibition of TERT in human H1299 cells assessed as residual transcriptional activity at 100 uM after 24 hrs by SEAP reporter gene assay; values are per cent of control
Telomerase reverse transcriptase (Homo sapiens), sequence (O14746 whole entry): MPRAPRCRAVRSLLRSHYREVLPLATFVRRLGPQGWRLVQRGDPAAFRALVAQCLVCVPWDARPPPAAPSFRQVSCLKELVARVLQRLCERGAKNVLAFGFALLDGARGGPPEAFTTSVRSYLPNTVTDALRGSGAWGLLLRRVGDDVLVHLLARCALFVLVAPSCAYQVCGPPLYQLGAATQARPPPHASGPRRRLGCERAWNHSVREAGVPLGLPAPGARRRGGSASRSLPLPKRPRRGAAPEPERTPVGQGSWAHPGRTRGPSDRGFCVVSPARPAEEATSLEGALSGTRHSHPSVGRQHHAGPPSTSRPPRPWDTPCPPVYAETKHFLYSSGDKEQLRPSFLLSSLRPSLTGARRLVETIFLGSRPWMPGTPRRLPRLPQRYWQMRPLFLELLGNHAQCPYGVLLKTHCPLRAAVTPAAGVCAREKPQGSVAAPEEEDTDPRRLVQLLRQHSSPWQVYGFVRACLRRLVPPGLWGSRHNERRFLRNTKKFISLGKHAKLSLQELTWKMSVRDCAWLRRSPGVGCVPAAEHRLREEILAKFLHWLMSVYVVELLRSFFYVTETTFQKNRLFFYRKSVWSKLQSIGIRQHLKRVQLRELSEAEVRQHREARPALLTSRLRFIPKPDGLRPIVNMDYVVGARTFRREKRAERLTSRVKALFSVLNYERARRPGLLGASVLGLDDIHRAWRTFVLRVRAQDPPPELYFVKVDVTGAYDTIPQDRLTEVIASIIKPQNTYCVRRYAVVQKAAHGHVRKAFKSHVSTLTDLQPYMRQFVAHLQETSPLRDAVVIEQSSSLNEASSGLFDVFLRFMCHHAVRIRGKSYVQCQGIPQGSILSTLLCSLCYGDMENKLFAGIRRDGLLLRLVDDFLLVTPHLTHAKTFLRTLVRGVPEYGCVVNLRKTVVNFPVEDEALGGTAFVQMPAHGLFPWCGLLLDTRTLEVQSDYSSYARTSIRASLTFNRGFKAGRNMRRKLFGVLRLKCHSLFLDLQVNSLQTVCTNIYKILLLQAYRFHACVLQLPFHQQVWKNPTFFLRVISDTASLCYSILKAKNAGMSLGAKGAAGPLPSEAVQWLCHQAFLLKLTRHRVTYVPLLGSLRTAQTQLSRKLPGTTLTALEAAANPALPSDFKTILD

[8] = test system: HCT-15; experiment: Antiproliferative activity against human HCT15 cells assessed as cell growth at 10 uM; format: functional; settings: read-out: Activity; how it was run: as §2
[9] = test system: NCI-H322M; experiment: Antiproliferative activity against human NCI-H322M cells assessed as cell growth at 10 uM; format: functional; settings: read-out: Activity; how it was run: as §2
[10] = test system: NCI-H23; experiment: Antiproliferative activity against human NCI-H23 cells assessed as cell growth at 10 uM; format: functional; settings: read-out: Activity; how it was run: as §2
[11] = test system: MCF7; experiment: Antiproliferative activity against human MCF7 cells assessed as cell growth at 10 uM; format: functional; settings: read-out: Activity; how it was run: as §2
[12] = test system: NCI/ADR-RES; experiment: Antiproliferative activity against human NCI/ADR-RES cells assessed as cell growth at 10 uM; format: functional; settings: read-out: Activity; how it was run: as §2
[13] = test system: SK-MEL-28; experiment: Antiproliferative activity against human SK-MEL-28 cells assessed as cell growth at 10 uM; format: functional; settings: read-out: Activity; how it was run: as §2
[14] = test system: NCI-H522; experiment: Antiproliferative activity against human NCI-H522 cells assessed as cell growth at 10 uM; format: functional; settings: read-out: Activity; how it was run: as §2
[15] = test system: UACC-62; experiment: Antiproliferative activity against human UACC62 cells assessed as cell growth at 10 uM; format: functional; settings: read-out: Activity; how it was run: as §1
[16] = test system: ACHN; experiment: Antiproliferative activity against human ACHN cells assessed as cell growth at 10 uM; format: functional; settings: read-out: Activity; how it was run: as §2
[17] = test system: TK-10; experiment: Antiproliferative activity against human TK10 cells assessed as cell growth at 10 uM; format: functional; settings: read-out: Activity; how it was run: as §1
[18] = test system: SF-295; experiment: Antiproliferative activity against human SF295 cells assessed as cell growth at 10 uM; format: functional; settings: read-out: Activity; how it was run: as §2
[19] = test system: HL-60(TB); experiment: Antiproliferative activity against human HL-60(TB) cells assessed as cell growth at 10 uM; format: functional; settings: read-out: Activity
How it was run: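 NCI Developmental Therapeutics Program 60-cell-line one-dose screen at 10^-5 M. Readout is growth percentage of treated cells relative to untreated control cells.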

[20] = test system: LOX IMVI; experiment: Antiproliferative activity against human LOXIMVI cells assessed as cell growth at 10 uM; format: functional; settings: read-out: Activity; how it was run: as §2
[21] = test system: Malme-3M; experiment: Antiproliferative activity against human MALME-3M cells assessed as cell growth at 10 uM; format: functional; settings: read-out: Activity; how it was run: as §2
[22] = test system: SK-MEL-5; experiment: Antiproliferative activity against human SK-MEL-5 cells assessed as cell growth at 10 uM; format: functional; settings: read-out: Activity; how it was run: as §2
[23] = test system: SF-268; experiment: Antiproliferative activity against human SF268 cells assessed as cell growth at 10 uM; format: functional; settings: read-out: Activity; how it was run: as §2
[24] = test system: NCI-H460; experiment: Antiproliferative activity against human NCI-H460 cells assessed as cell growth at 10 uM; format: functional; settings: read-out: Activity; how it was run: as §2
[25] = test system: MDA-MB-231; experiment: Antiproliferative activity against human MDA-MB-231 cells assessed as cell growth at 10 uM; format: functional; settings: read-out: Activity; how it was run: as §2
[26] = test system: SK-OV-3; experiment: Antiproliferative activity against human SKOV3 cells assessed as cell growth at 10 uM; format: functional; settings: read-out: Activity; how it was run: as §2
[27] = Cytotoxicity against human H1299 cells at 10 uM after 48 hrs by MTT assay; format: functional; settings: NCI-H1299, 48 h
How it was run: (§3)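 H1299 non-small cell lung cancer cells were grown in RPMI 1640 with 10% FBS, penicillin and streptomycin at 37 °C under 5% CO2. About 2 × 10³ cells per well were seeded and left 24 h. Compounds were dissolved fresh in DMSO, diluted into complete medium and applied for 48 h. MTT was then added for 4 h at 37 °C, followed by lysis buffer (20% SDS, 50% DMF) for 16 h, and absorbance was read at 550 nm.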

[28] = test system: OVCAR-8; experiment: Antiproliferative activity against human OVCAR8 cells assessed as cell growth at 10 uM; format: functional; settings: read-out: Activity; how it was run: as §2
[29] = test system: SNB-75; experiment: Antiproliferative activity against human SNB75 cells assessed as cell growth at 10 uM; format: functional; settings: read-out: Activity; how it was run: as §1
[30] = test system: OVCAR-3; experiment: Antiproliferative activity against human OVCAR-3 cells assessed as cell growth at 10 uM; format: functional; settings: read-out: Activity; how it was run: as §2
[31] = test system: A498; experiment: Antiproliferative activity against human A498 cells assessed as cell growth at 10 uM; format: functional; settings: read-out: Activity; how it was run: as §2
[32] = test system: HCT-116; experiment: Antiproliferative activity against human HCT116 cells assessed as cell growth at 10 uM; format: functional; settings: read-out: Activity; how it was run: as §2
[33] = test system: 786-0; experiment: Antiproliferative activity against human 786-0 cells assessed as cell growth at 10 uM; format: functional; settings: read-out: Activity; how it was run: as §2
[34] = test system: SW-620; experiment: Antiproliferative activity against human SW620 cells assessed as cell growth at 10 uM; format: functional; settings: read-out: Activity; how it was run: as §1
[35] = test system: U-251; experiment: Antiproliferative activity against human U251 cells assessed as cell growth at 10 uM; format: functional; settings: read-out: Activity; how it was run: as §1
[36] = target: Telomerase reverse transcriptase (Homo sapiens) (UniProt O14746); experiment: Inhibition of TERT in human H1299 cells assessed as residual transcriptional activity at 10 uM after 24 hrs by SEAP reporter gene assay; values are per cent of control
[37] = test system: A549; experiment: Antiproliferative activity against human A549 cells assessed as cell growth at 10 uM; format: functional; settings: read-out: Activity; how it was run: as §2
[38] = test system: HCC 2998; experiment: Antiproliferative activity against human HCC2998 cells assessed as cell growth at 10 uM; format: functional; settings: read-out: Activity; how it was run: as §2
[39] = test system: CAKI-1; experiment: Antiproliferative activity against human Caki1 cells assessed as cell growth at 10 uM; format: functional; settings: read-out: Activity; how it was run: as §2
[40] = test system: HT-29; experiment: Antiproliferative activity against human HT-29 cells assessed as cell growth at 10 uM; format: functional; settings: read-out: Activity; how it was run: as §2
[41] = Cytotoxicity against human H1299 cells at 100 uM after 48 hrs by MTT assay; format: functional; settings: NCI-H1299, 48 h; how it was run: as §3
[42] = test system: MDA-MB-435; experiment: Antiproliferative activity against human MDA-MB-435 cells assessed as cell growth at 10 uM; format: functional; settings: read-out: Activity; how it was run: as §2
[43] = test system: EKVX; experiment: Antiproliferative activity against human EKVX cells assessed as cell growth at 10 uM; format: functional; settings: read-out: Activity; how it was run: as §2
[44] = Antiproliferative activity against human Hs 578T cells assessed as cell growth at 10 uM; format: functional; settings: read-out: Activity; how it was run: as §2

O=C1c2ccccc2C(=O)c2c1ccc1nccnc21
growth at 10 µM [1]: 85.2% | growth at 10 µM [2]: 51.5% | growth at 10 µM [3]: 22.9% | growth at 10 µM [4]: 82.9% | growth at 10 µM [5]: 94.2% | growth at 10 µM [6]: 59.8% | residual activity [7]: 24% | growth at 10 µM [8]: 52.1% | growth at 10 µM [9]: 96.3% | growth at 10 µM [10]: 65.1% | growth at 10 µM [11]: 39.7% | growth at 10 µM [12]: 68% | growth at 10 µM [13]: 97.5% | growth at 10 µM [14]: 24.1% | growth at 10 µM [15]: 90.5% | growth at 10 µM [16]: 46.5% | growth at 10 µM [17]: 127% | growth at 10 µM [18]: 80.8% | growth at 10 µM [19]: 102% | growth at 10 µM [20]: 44.2% | growth at 10 µM [21]: 181% | growth at 10 µM [22]: 66.6% | growth at 10 µM [23]: 68% | growth at 10 µM [24]: 31.7% | growth at 10 µM [25]: 81.4% | growth at 10 µM [26]: 78.2% | viability at 10 µM [27]: 13% | growth at 10 µM [28]: 47.5% | growth at 10 µM [29]: 105% | growth at 10 µM [30]: 71.7% | growth at 10 µM [31]: 98.8% | growth at 10 µM [32]: 53.3% | growth at 10 µM [33]: 28.4% | growth at 10 µM [34]: 39.2% | growth at 10 µM [35]: 63.5% | residual activity [36]: 26% | growth at 10 µM [37]: 47.1% | growth at 10 µM [38]: -7.15% | growth at 10 µM [39]: 87.9% | growth at 10 µM [40]: 81.9% | viability at 100 µM [41]: 6% | growth at 10 µM [42]: 102% | growth at 10 µM [43]: 82.6% | growth at 10 µM [44]: 76.8%
